An excerpt weighted towards active compounds, which were near 2.9% of everything screened.
PGC1a acetyl inh – lowers PGC1a acetylation signal in U2OS cells; AlphaScreen anti-acetyl-lysine; with virally co-expressed GCN5 acetyltransferase; inhibition, % at 15.6 µM; 350,000 compounds, 0.17% hits;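 active means every replicate shows inhibition of at least 40%; inconclusive means mean inhibition at least 40% but some replicate below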;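 further: 0% = neutral control wells and 100% = positive control wells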
Vif inh – inhibitors of HIV Vif; HEK293T cells, Vif self-association by quenched fluorescence, imaging, 24 h; inhibition, % at 7.49 µM; 340,000 compounds, 0.35% hits; in the data active means inhibition above about 50%, passing the limit was not always enough; inconclusive means no clear call, values can overlap the other calls; inactive means below about 31%
Cneo AK release – Cryptococcus neoformans lysis via adenylate kinase release; C. neoformans lysis, adenylate kinase release luminescence, 4 h; normalised: neutral wells 0, clomiphene wells 100; lysis activity, % at 15 µM; AID 651654; 360,000 compounds, 0.2% hits;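 active means mean lysis activity across replicates of at least 80%, whatever share of replicates individually reach that level; inactive means mean lysis activity below 80%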
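read-out = cell lysis signal | test system = log-phase Cryptococcus neoformans yeast cells | input = cells at 5 × 10^6 per mL | medium = fresh YPD growth medium | signal = luminescent adenylate kinase detection reagent | timing = 4 h at 37 °C static, read 1 h later | dosing = single dose | controls = Clomiphene as positive lysis control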
rRNA inh HTS – inhibitors of bacterial rRNA selective over humanized ribosomes | 350,000 compounds, 1.6% hits | E. coli WT GFP vs humanized-ribosome RFP mutants, fluorescence, 24 h; active compounds read low; DMSO median 0, no signal -100 | GFP signal change (wild-type ribosome), % (test concentration not listed) | AID 720706;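 active means significant combined selectivity score with lowered wild-type GFP, culture density cut under 30%, mutant RFP and density less affected; inactive means any of these conditions unmet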
FGF22 binding – shifts melting point of recombinant human FGF22; activity (Tm shift, normalised), % at 9.99 µM; AID 651658; Q9HCT0; 340,000 compounds, 1.5% hits; recombinant FGF22 thermal shift, SYPRO orange fluorescence; percent of sucrose octasulfate shift, DMSO zero;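 active means mean Tm shift, scaled 0 neutral to 100 positive control, at about 1.3% or above, every replicate too, limit read from the data; inconclusive means no clear call, values can overlap the other calls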
Target sequence (Q9HCT0 whole entry, looked up): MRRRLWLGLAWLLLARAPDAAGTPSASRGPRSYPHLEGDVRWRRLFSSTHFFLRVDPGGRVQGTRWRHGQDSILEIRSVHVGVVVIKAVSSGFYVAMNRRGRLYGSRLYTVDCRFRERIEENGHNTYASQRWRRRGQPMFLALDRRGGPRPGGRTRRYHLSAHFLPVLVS
PglD DTNB – PglD (C. jejuni) enzyme inhibition; purified PglD enzyme, DTNB colorimetric CoA detection; inhibition, % at 12.5 µM; 360,000 compounds, 0.098% hits; AID 602405; in the data active means inhibition above about 16%, passing the limit was not always enough; inconclusive means no clear call, values can overlap the other calls
AID977621 – wild-type E. coli growth inhibition versus H69 humanized strain – H69 mutant RFP, wild-type GFP, cherry-pick, dose response; 1,900 tested, under 10 active; shares compounds with rRNA inh HTS; AID 977621; activity change, negative = inhibition at 50 µM; fluorescence, 24 h;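 active means Wild-type ribosome reporter drop at least double the humanized mutant ribosome reporter drop, growth loss under a set limit; inconclusive means no clear call, values can overlap the other calls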;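 further: wild-type GFP and H69 mutant RFP strains grown together 50/50 in each well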
AID977628 – E. coli growth inhibition, wild-type GFP versus h24 humanized RFP strain, dose response, h24 mutant RFP vs wild-type GFP, cherry-pick; shares compounds with rRNA inh HTS; E. coli WT GFP strain growth, fluorescence, 24 h; activity change, negative = inhibition at 50 µM; 1,900 tested, under 10 active; AID 977628;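 active means compound lowering the normal-ribosome reporter at least twice as much as the humanized-ribosome reporter, growth loss under a set limit; inconclusive means no clear call, values can overlap the other calls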;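 further: wild-type GFP and h24 humanized RFP strains co-cultured 1 to 1 per well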
Numbers without * were called inactive; ? = inconclusive; · = no result given.

SMILES	PGC1a acetyl inh	Vif inh	Cneo AK release	rRNA inh HTS	FGF22 binding	PglD DTNB	AID977621	AID977628
NS(=O)(=O)c1ccc(Nc2c([N+](=O)[O-])cncc2[N+](=O)[O-])cc1	-6	-4	-1	-37*	0	4	·	?
CC=Cc1ccc2n(c1=O)C[C@H]1[C@H](CO)[C@@H](C(=O)NC3CCC3)[C@@H]2N1Cc1ccccc1 (mixture of isomers)	·	·	0	3	0	1	·	·
O=[N+]([O-])c1cccc(COc2ccc(CN3CCOCC3)cc2)c1	-5	-1	-3	-17*	0	2	-5	-8.8
c1cc2cc(-c3c(-c4ccc5c(c4)OCO5)noc3-c3ccsc3)ccc2[nH]1	-6	8	-3	-13*	0	0	-10	-9.6
CS(=O)(=O)N1CC2CCCN2c2ccc(C(F)(F)F)cc21 (stereo not given)	-5	2	1	-33*	0	4	-1.4	-2.8
COc1ccc(NC(=O)Nc2ccc3c(c2)CC(=O)N([C@H](C)CO)C[C@@H](C)[C@@H](CN(C)S(C)(=O)=O)O3)cc1	2	·	0	6	0	-4	·	·
COc1ccccc1N1CCN(S(=O)(=O)c2cn(C)c(=O)n(C)c2=O)CC1	·	-6	8	5	0	2	·	·
CN1[C@@H]2Cn3c(ccc(-c4ccccc4)c3=O)[C@H]1[C@@H](C(=O)N1CCC(Cc3ccccc3)CC1)[C@@H]2CO	·	·	44	-1	0	0	·	·
Cc1ccc(S(=O)(=O)N(C)C)cc1NC(=O)Nc1ccccc1F	-23	·	-2	6	0	5	·	·
CC(C)NC(=O)Nc1ccc2c(c1)C(=O)N([C@@H](C)CO)C[C@@H](C)[C@@H](CN(C)C(=O)NC(C)C)OCCCC[C@H](C)O2	0	·	-1	0	-1	1	·	·
COc1cccc(NC(=O)N(C)C[C@H]2Oc3cc(-c4ccccc4OC)ccc3S(=O)(=O)N([C@H](C)CO)C[C@H]2C)c1	-1	·	-5	-6	1	-1	·	·
COc1ccc(-c2csc3ncn(-c4ccc(C)cc4)c(=O)c23)cc1OC	-4	-13	0	-23*	0	-6	?	·
O=C(C[C@H]1C[C@H]2c3cc(NC(=O)CC4CC4)ccc3O[C@H]2[C@@H](CO)O1)NCc1ccc2c(c1)OCO2	2	·	-2	4	0	1	·	·
COC(=O)c1nc(-c2ccc(C)cc2)[nH]c1C(C)(C)C	-8	-5	3	-21*	0	-2	-13	-14
Cc1ccc(NC(=O)CN(C)S(=O)(=O)c2cccc3cccnc23)cc1F	-5	-2	1	-28*	0	3	-7.4	·
Nc1ccc(C(=O)OCCCc2nc3cc4ccccc4cc3[nH]2)cc1	-18	3	-3	-17*	0	0	0.46	-0.53
Cc1ccc(-c2ccc3c(c2)O[C@@H](CN(C)Cc2cccc(C(=O)O)c2)[C@H](C)CN([C@@H](C)CO)S3(=O)=O)cc1	1	·	2	-18*	0	5	·	?
CSc1nc2ccc(NS(=O)(=O)c3ccc([N+](=O)[O-])cc3)cc2s1	23	-1	1	-22*	0	-2	-14	-7.9
Fc1cccc(Cc2noc(CN3CCCCC3CCc3ccccn3)n2)c1 (stereo not given)	·	-8	3	-25*	0	0	·	-14
O=C(N[C@H]1CC[C@@H](CCn2cc(C3(O)CCCC3)nn2)O[C@@H]1CO)C1CCCCC1	-3	·	-1	2	0	12	·	·
COc1ccc2c3c(n(C)c2c1)[C@@H](CO)N(C(=O)c1ccncc1)CC31CN(C(C)=O)C1	-13	·	·	6	·	·	·	·
Cc1sc2nc3c(SC(C)C(=O)O)cc(C(=O)c4ccccc4O)cn3c(=O)c2c1C (stereo not given)	·	0	·	·	·	·	·	·
COc1cc(SC)ccc1C(=O)N(Cc1ccccc1)c1ccccn1	-7	-8	-4	-19*	0	4	-7.6	-8.2
CN(Cc1ccc([N+](=O)[O-])cc1)c1ccccc1	-3	-4	-2	-26*	0	-4	-8.7	-8.9
Cc1noc(C)c1NC(=O)Nc1ccc2c(c1)C(=O)N([C@@H](C)CO)C[C@@H](C)[C@@H](CN(C)C(=O)Nc1ccc3c(c1)OCO3)OCCCC[C@@H](C)O2	3	·	1	-1	0	4	-0.24	?
SMILES	PGC1a acetyl inh	Vif inh	Cneo AK release	rRNA inh HTS	FGF22 binding	PglD DTNB	AID977621	AID977628
C=CCN(CC=C)CC(O)Cn1c2ccccc2c2ccccc21 (stereo not given)	-7	2	·	-21*	0	·	-9.5	?
CCCCOCCCNC(=O)N[C@H](C(=O)O)C(C)CC (stereo not given in full)	0	1	0	7	0	7	·	·
CCCn1c(C(C)Nc2nc(-c3cccc(Br)c3)cs2)nc2ccccc21 (stereo not given)	3	-2	0	6	0	-1	·	·
Cc1cccc(NC(=O)COc2cccc3c2CCNC3=O)c1	3	2	0	-18*	0	0	-9.7	-10
O=C(C[C@H]1C[C@@H]2c3cc(NC(=O)CC4CC4)ccc3O[C@@H]2[C@H](CO)O1)NCc1ccc2c(c1)OCO2	-9	·	2	-2	0	5	·	·
CC(C)(C)OC(=O)N1O[C@H]2C=C[C@@H]1C2	·	·	·	5	0	·	·	·
CCOc1ccccc1N1CC(C(=O)Nc2cccc(S(=O)(=O)N3CCCCC3)c2)CC1=O (stereo not given)	-15	-12	1	-21*	0	4	-21	?
COc1cccc(NC(=O)N2C[C@H](O)COC[C@@H]3O[C@H](CC(=O)NC4CCC4)CC[C@H]32)c1	1	·	-2	-1	0	4	·	·
CC(C)Nc1nnc(SCC(=O)Nc2sccc2C#N)s1	2	-6	-1	-25*	0	4	·	?
COc1ccc(-c2nc3c(C)cc(Br)cn3c2Cc2ccc(C)cc2)cc1OC	-52	·	-1	-6.1*	40	9	·	?
CC(C)CC#Cc1ccc([C@@H]2[C@@H](CO)N3C(=O)CN(C(=O)Cc4ccccc4)C[C@@H]23)cc1	11	·	·	-38*	·	·	1.1	?
O=C(c1cc(C(=O)N2CCOCC2)c2nc3ccccc3n2c1)c1cc(Cl)cc(Cl)c1O	·	-4	·	-18*	1	·	·	?
CC(C)Oc1cccc(C(=O)C2CCCN(Cc3ccc4nonc4c3)C2)c1 (stereo not given)	1	5	·	-29*	0	·	?	·
COc1ccc(NC(=O)N2C[C@@H](O)COC[C@H]3O[C@@H](CC(=O)NC4Cc5ccccc5C4)CC[C@@H]32)cc1	3	·	-2	-3	0	-2	·	·
O=C(COC(=O)c1cc(S(=O)(=O)N2CCOCC2)ccc1Cl)c1ccc[nH]1	7	8	-1	-7	0	-1	·	·
CCN(CC)S(=O)(=O)c1cccc(NC(=O)CNc2cccc(S(=O)(=O)N3CCCC3)c2)c1	10	-27	1	-23*	0	-6	-24	·
O=C(CC1SC(=O)N(Cc2ccccc2Cl)C1=O)Nc1nccs1 (stereo not given)	16	-1	-2	-22*	0	7	-5.8	-9.6
O=C(O)CC1(CC(=O)Nc2ccc3sccc3c2)CCCCC1	10	-5	0	-26*	0	-2	5.9	-11

Source: PubChem BioAssay (Broad Institute)
